Published values pooled from the literature.

Compound	tested on	test	test system	conditions	measurement	result
O=c1ccc2nc3ccc(O)cc3oc-2c1	Escherichia coli	microbial growth		24 h	MIC	> 32 µg/mL
COc1c(N2C[C@@H]3CCCN[C@@H]3C2)c(F)cc2c(=O)c(C(=O)O)cn(C3CC3)c12	Escherichia coli	microbial growth	ATCC25922		MIC	0.03 µM
N.N.[Cl][Pt][Cl]	HK-2	cell growth or viability, MTT		72 h	IC50	7.59 µM
Oc1c(Cl)cc(Cl)cc1-c1[nH]c(Cl)c(Cl)c1Cl	Staphylococcus aureus	microbial growth	BAA44 MRSA		MIC	0.06 µM
O=c1ccc2nc3ccc(OCc4ccc([N+](=O)[O-])o4)cc3oc-2c1	Staphylococcus aureus	microbial growth	MRSA	24 h	MIC	> 32 µg/mL
Oc1c(Br)cc(Br)cc1-c1[nH]c(Br)c(Br)c1Br	Staphylococcus aureus	microbial growth	ATCC29213 MSSA		MIC	0.58 µM
CN[C@H](CC(C)C)C(=O)N[C@H]1C(=O)N[C@@H](CC(N)=O)C(=O)N[C@H]2C(=O)N[C@H]3C(=O)N[C@H](C(=O)N[C@H](C(=O)O)c4cc(O)cc(O)c4-c4cc3ccc4O)[C@H](O)c3ccc(c(Cl)c3)Oc3cc2cc(c3O[C@@H]2O[C@H](CO)[C@@H](O)[C@H](O)[C@H]2O[C@H]2C[C@](C)(N)[C@H](O)[C@H](C)O2)Oc2ccc(cc2Cl)[C@H]1O	Staphylococcus aureus	microbial growth, broth dilution	MRSA	24 h, drug-resistant strain	MIC	0.67 µM
COc1c(N2CC3CCCNC3C2)c(F)cc2c(=O)c(C(=O)OCc3cnc([N+](=O)[O-])s3)cn(C3CC3)c12 (centres unmarked)	Escherichia coli	microbial growth	ATCC25922		MIC	0.09 µM
